Converted amounts (≈) assume the structure as drawn. The source made the active and inactive calls. The rule behind the calls is not given here.
Assays:
Mycobacterium kansasii [1] = assay: Antimycobacterial activity against Mycobacterium kansasii CNCTC My 235/80 after 21 days; type: functional; details: CNCTC My 235/80, 504 h
Procedure, shortened: (§1)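 Microdilution in Šula's semisynthetic medium; compounds in DMSO at 32–0.03 µM. Inoculum from 1.0 McFarland suspension diluted 10-4. […] Isoniazid and rifampicin as reference drugs.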

HepG2 = assay: Cytotoxicity against human HepG2 cells assessed as reduction in cell viability after 48 hrs by CellTiter 96 aqueous one solution assay; type: cell-based; details: HepG2, 48 h
Staphylococcus aureus [2] = assay: Antibacterial activity against Staphylococcus aureus subsp. aureus ATCC 29213 CCM 4223 at highest concentration measured after 24 to 48 hrs by alamar blue dye based broth microdilution assay; type: functional, organism-based
Aspergillus fumigatus = assay: Antifungal activity against Aspergillus fumigatus ATCC 204305 at highest concentration measured after 24 to 48 hrs by alamar blue dye based broth microdilution assay; type: functional, organism-based
[3] = Cytotoxicity against human A431 cells assessed as cell viability at 30 uM after 48 hrs by CellTiter 96 aqueous one solution assay relative to control; type: cell-based, A-431; details: read-out: Activity
Procedure, shortened: (§2)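 HepG2 (DMEM, 10% FBS, 1 mM pyruvate) or A431 (DMEM, 10% FBS) seeded 10,000 cells/well, 24 h at 37 °C, 5% CO2, then 30 µM compound for 48 h. MTS reagent 60 min, absorbance 490 nm, background subtracted; 0.1% DMSO vehicle = 100%, 10% SDS = 0% viability.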

Lichtheimia corymbifera = assay: Antifungal activity against Lichtheimia corymbifera CCM 8077 at highest concentration measured after 24 to 48 hrs by alamar blue dye based broth microdilution assay; type: functional, organism-based
Mycobacterium kansasii [4] = assay: Antimycobacterial activity against Mycobacterium kansasii CNCTC My 235/80 after 7 days; type: functional; details: CNCTC My 235/80, 168 h; procedure, shortened: as §1
Candida parapsilosis = assay: Antifungal activity against Candida parapsilosis ATCC 22019 CCM 8260 at highest concentration measured after 24 to 48 hrs by alamar blue dye based broth microdilution assay; type: functional, organism-based
[5] = test system: Mycobacterium tuberculosis; assay: Antimycobacterial activity against XDR Mycobacterium tuberculosis Praha 131 after 21 days; type: functional; details: Praha 131, 504 h
Procedure, shortened: (§3)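 M. tuberculosis strains (H37Rv and clinical MDR/XDR isolates) tested by microdilution in Šula's semisynthetic medium. Compounds were dissolved in DMSO and tested at 32 to 0.03 µM in twofold steps. Inoculum was a 1.0 McFarland suspension diluted 10-3. Plates were incubated at 37 °C and read at 14 and 21 days.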

[6] = Cytotoxicity against human HepG2 cells assessed as cell viability at 30 uM after 48 hrs by CellTiter 96 aqueous one solution assay relative to control; type: cell-based; details: read-out: Activity; procedure, shortened: as §2
[7] = test system: Mycobacterium tuberculosis; assay: Antimycobacterial activity against Mycobacterium tuberculosis H37Rv CNCTC My 331/88 after 14 days; type: functional; details: H37Rv CNCTC My 331/88, 336 h; procedure, shortened: as §3
Escherichia coli = assay: Antibacterial activity against Escherichia coli ATCC 25922 CCM 3954 at highest concentration measured after 24 to 48 hrs by alamar blue dye based broth microdilution assay; type: functional, organism-based
Mycobacterium avium [8] = assay: Antimycobacterial activity against Mycobacterium avium CNCTC My 330/88 after 14 days; type: functional; details: CNCTC My 330/88, 336 h
Procedure, shortened: (§4)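 M. avium was tested by microdilution in Šula's semisynthetic medium, with compounds dissolved in DMSO and serially diluted from 1000 down to 1. Inoculum was a 1.0 McFarland suspension diluted 10-5. Plates were incubated at 37 °C and read at 14 and 21 days. […] Isoniazid and rifampicin served as standards.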

Mycobacterium kansasii [9] = assay: Antimycobacterial activity against Mycobacterium kansasii 6509/96 after 14 days; type: functional; details: 6509/96, 336 h; procedure, shortened: as §1
Mycobacterium kansasii [10] = assay: Antimycobacterial activity against Mycobacterium kansasii 6509/96 after 7 days; type: functional; details: 6509/96, 168 h; procedure, shortened: as §1
Aspergillus flavus = assay: Antifungal activity against Aspergillus flavus CCM 8363 at highest concentration measured after 24 to 48 hrs by alamar blue dye based broth microdilution assay; type: functional, organism-based
Mycobacterium kansasii [11] = assay: Antimycobacterial activity against Mycobacterium kansasii CNCTC My 235/80 after 14 days; type: functional; details: CNCTC My 235/80, 336 h; procedure, shortened: as §1
Mycobacterium avium [12] = assay: Antimycobacterial activity against Mycobacterium avium CNCTC My 330/88 after 21 days; type: functional; details: CNCTC My 330/88, 504 h; procedure, shortened: as §4
[13] = test system: Mycobacterium tuberculosis; assay: Antimycobacterial activity against Mycobacterium tuberculosis H37Rv CNCTC My 331/88 after 21 days; type: functional; details: H37Rv CNCTC My 331/88, 504 h; procedure, shortened: as §3
Enterococcus faecalis = assay: Antibacterial activity against Enterococcus faecalis ATCC 29212 CCM 4224 at highest concentration measured after 24 to 48 hrs by alamar blue dye based broth microdilution assay; type: functional, organism-based
Staphylococcus aureus [14] = assay: Antibacterial activity against methicillin-resistant Staphylococcus aureus subsp. aureus ATCC 43300 CCM 4750 at highest concentration measured after 24 to 48 hrs by alamar blue dye based broth microdilution assay; type: functional, organism-based
Candida tropicalis = assay: Antifungal activity against Candida tropicalis ATCC 750 CCM 8264 at highest concentration measured after 24 to 48 hrs by alamar blue dye based broth microdilution assay; type: functional, organism-based
A-431 = assay: Cytotoxicity against human A431 cells assessed as reduction in cell viability after 48 hrs by CellTiter 96 aqueous one solution assay; type: cell-based; details: A-431, 48 h
[15] = test system: Mycobacterium tuberculosis; assay: Antimycobacterial activity against XDR Mycobacterium tuberculosis Praha 131 after 14 days; type: functional; details: Praha 131, 336 h; procedure, shortened: as §3
Pseudomonas aeruginosa = assay: Antibacterial activity against Pseudomonas aeruginosa ATCC 27853 CCM 3955 at highest concentration measured after 24 to 48 hrs by alamar blue dye based broth microdilution assay; type: functional, organism-based
Candida albicans = assay: Antifungal activity against Candida albicans ATCC 24433 CCM 8320 at highest concentration measured after 24 to 48 hrs by alamar blue dye based broth microdilution assay; type: functional, organism-based
[16] = test system: Staphylococcus epidermidis; assay: Antibacterial activity against Staphylococcus epidermidis at highest concentration measured after 24 to 48 hrs by alamar blue dye based broth microdilution assay; type: functional, organism-based
Klebsiella pneumoniae = assay: Antibacterial activity against Klebsiella pneumoniae at highest concentration measured after 24 to 48 hrs by alamar blue dye based broth microdilution assay; type: functional, organism-based
Serratia marcescens = assay: Antibacterial activity against Serratia marcescens at highest concentration measured after 24 to 48 hrs by alamar blue dye based broth microdilution assay; type: functional, organism-based
Pichia kudriavzevii = assay: Antifungal activity against Candida krusei ATCC 6258 CCM8271 at highest concentration measured after 24 to 48 hrs by alamar blue dye based broth microdilution assay; type: functional, organism-based
[17] = test system: Trichophyton interdigitale; assay: Antifungal activity against Trichophyton interdigitale ATCC 9533 CCM 8377 at highest concentration measured after 72 to 120 hrs by alamar blue dye based broth microdilution assay; type: functional
Mycobacterium kansasii [18] = assay: Antimycobacterial activity against Mycobacterium kansasii 6509/96 after 21 days; type: functional; details: 6509/96, 504 h; procedure, shortened: as §1

| SMILES | MIC99 (Mycobacterium kansasii [1]) [µM] | IC50 (HepG2) [µM] | Activity (Staphylococcus aureus [2]) | Activity (Aspergillus fumigatus) | viability at 48 h, 30 µM [3] [%] | Activity (Lichtheimia corymbifera) | MIC99 (Mycobacterium kansasii [4]) [µM] | Activity (Candida parapsilosis) | MIC99 [5] [µM] | viability at 48 h, 30 µM [6] [%] | MIC99 [7] [µM] | Activity (Escherichia coli) | MIC99 (Mycobacterium avium [8]) [µM] | MIC99 (Mycobacterium kansasii [9]) [µM] | MIC99 (Mycobacterium kansasii [10]) [µM] | Activity (Aspergillus flavus) | MIC99 (Mycobacterium kansasii [11]) [µM] | MIC99 (Mycobacterium avium [12]) [µM] | MIC99 [13] [µM] | Activity (Enterococcus faecalis) | further results |
| --- | --- | --- | --- | --- | --- | --- | --- | --- | --- | --- | --- | --- | --- | --- | --- | --- | --- | --- | --- | --- | --- |
| CCn1c(SCc2ccccc2)nnc1-c1cc([N+](=O)[O-])cc([N+](=O)[O-])c1 | 0.03 (≈ 0.0116 µg/mL) | > 30 | inactive | inactive | 90 | inactive | 0.03 (≈ 0.0116 µg/mL) | inactive | 0.03 (≈ 0.0116 µg/mL) | 156 | 0.03 (≈ 0.0116 µg/mL) | inactive | 250 (≈ 96.4 µg/mL) | 0.03 (≈ 0.0116 µg/mL) | 0.03 (≈ 0.0116 µg/mL) | inactive | 0.03 (≈ 0.0116 µg/mL) | 250 (≈ 96.4 µg/mL) | 0.03 (≈ 0.0116 µg/mL) | inactive | Activity (Staphylococcus aureus [14]): inactive; Activity (Candida tropicalis): inactive; IC50 (A-431): > 30 µM; MIC99 [15]: 0.03 µM (≈ 0.0116 µg/mL); Activity (Pseudomonas aeruginosa): inactive; Activity (Candida albicans): inactive; Activity [16]: inactive; Activity (Klebsiella pneumoniae): inactive; Activity (Serratia marcescens): inactive; Activity (Pichia kudriavzevii): inactive; Activity [17]: inactive; MIC99 (Mycobacterium kansasii [18]): 0.03 µM (≈ 0.0116 µg/mL) |
| CCCCCCCCSc1nnc(-c2cc([N+](=O)[O-])cc([N+](=O)[O-])c2)n1Cc1ccccc1 | 0.125 (≈ 0.0587 µg/mL) | > 30 | inactive | inactive | 131 | inactive | 0.06 (≈ 0.0282 µg/mL) | inactive | 0.25 (≈ 0.117 µg/mL) | 99 | 0.06 (≈ 0.0282 µg/mL) | inactive | 250 (≈ 117 µg/mL) | 0.06 (≈ 0.0282 µg/mL) | 0.06 (≈ 0.0282 µg/mL) | inactive | 0.06 (≈ 0.0282 µg/mL) | 250 (≈ 117 µg/mL) | 0.125 (≈ 0.0587 µg/mL) | inactive | Activity (Staphylococcus aureus [14]): inactive; Activity (Candida tropicalis): inactive; IC50 (A-431): > 30 µM; MIC99 [15]: 0.125 µM (≈ 0.0587 µg/mL); Activity (Pseudomonas aeruginosa): inactive; Activity (Candida albicans): inactive; Activity [16]: inactive; Activity (Klebsiella pneumoniae): inactive; Activity (Serratia marcescens): inactive; Activity (Pichia kudriavzevii): inactive; Activity [17]: inactive; MIC99 (Mycobacterium kansasii [18]): 0.125 µM (≈ 0.0587 µg/mL) |
| Cn1c(SCc2ccc(Cl)c(Cl)c2)nnc1-c1cc([N+](=O)[O-])cc([N+](=O)[O-])c1 | 0.5 (≈ 0.22 µg/mL) | > 30 | inactive | inactive | 92 | inactive | 0.125 (≈ 0.055 µg/mL) | inactive | 0.06 (≈ 0.0264 µg/mL) | 110 | 0.06 (≈ 0.0264 µg/mL) | inactive | > 500 | 0.125 (≈ 0.055 µg/mL) | 0.06 (≈ 0.0264 µg/mL) | inactive | 0.25 (≈ 0.11 µg/mL) | > 500 | 0.06 (≈ 0.0264 µg/mL) | inactive | Activity (Staphylococcus aureus [14]): inactive; Activity (Candida tropicalis): inactive; IC50 (A-431): > 30 µM; MIC99 [15]: 0.06 µM (≈ 0.0264 µg/mL); Activity (Pseudomonas aeruginosa): inactive; Activity (Candida albicans): inactive; Activity [16]: inactive; Activity (Klebsiella pneumoniae): inactive; Activity (Serratia marcescens): inactive; Activity (Pichia kudriavzevii): inactive; Activity [17]: inactive; MIC99 (Mycobacterium kansasii [18]): 0.125 µM (≈ 0.055 µg/mL) |
| CCCSc1nnc(-c2cc([N+](=O)[O-])cc([N+](=O)[O-])c2)n1Cc1ccccc1 | 0.25 (≈ 0.0999 µg/mL) | > 30 | inactive | inactive | 123 | inactive | 0.125 (≈ 0.0499 µg/mL) | inactive | 0.125 (≈ 0.0499 µg/mL) | 90 | 0.06 (≈ 0.024 µg/mL) | inactive | 250 (≈ 99.9 µg/mL) | 0.25 (≈ 0.0999 µg/mL) | 0.25 (≈ 0.0999 µg/mL) | inactive | 0.25 (≈ 0.0999 µg/mL) | 250 (≈ 99.9 µg/mL) | 0.125 (≈ 0.0499 µg/mL) | inactive | Activity (Staphylococcus aureus [14]): inactive; Activity (Candida tropicalis): inactive; IC50 (A-431): > 30 µM; MIC99 [15]: 0.125 µM (≈ 0.0499 µg/mL); Activity (Pseudomonas aeruginosa): inactive; Activity (Candida albicans): inactive; Activity [16]: inactive; Activity (Klebsiella pneumoniae): inactive; Activity (Serratia marcescens): inactive; Activity (Pichia kudriavzevii): inactive; Activity [17]: inactive; MIC99 (Mycobacterium kansasii [18]): 0.5 µM (≈ 0.2 µg/mL) |

— ChEMBL document CHEMBL4373711, “Development of 3,5-Dinitrophenyl-Containing 1,2,4-Triazoles and Their Trifluoromethyl Analogues as Highly Efficient Antitubercular Agents Inhibiting Decaprenylphosphoryl-β-d-ribofuranose 2'-Oxidase” (J Med Chem, 2019)
